{"data": "Measured values of several laboratories", "organism": "Plasmodium falciparum", "effect on": "parasite growth", "note": "Each line is one published result; the experiments were not run side by side."}
{"Compound": "COc1cc(/C=C/C(=O)/C=C/c2ccc(O)c(OC)c2)ccc1O", "strain": "3D7", "setting": "blood stage", "quantity": "EC50", "result": "150 nM"}
{"Compound": "Cn1cc(-c2ccc3ccn(CC(=O)Nc4ccccc4Cl)c3c2)c(C(F)(F)F)n1", "strain": "3D7", "time": "72 h", "setting": "blood stage", "quantity": "EC50", "result": "46 nM"}
{"Compound": "Cc1ccc(N(C)c2ccc(NC(=O)CN(C)c3cc(F)ccc3N3CCCC3=O)cc2)cc1", "strain": "3D7", "time": "72 h", "setting": "blood stage", "quantity": "EC50", "result": "34 nM"}
{"Compound": "COC1=CC(c2ccc[nH]2)=N/C1=C\\c1cc(Cc2ccc(OC)cc2)c(-c2ccc(OC)cc2)[nH]1", "technique": "SYBR Green", "strain": "D6", "time": "72 h", "setting": "blood stage", "quantity": "IC50", "result": "89 nM"}
{"Compound": "Cc1cc2ccc(-c3cnn(C)c3)cc2n1CC(=O)Nc1ccccc1Cl", "strain": "3D7", "time": "72 h", "setting": "blood stage", "quantity": "EC50", "result": "603 nM"}
{"Compound": "COc1cc(NC(C)CCCN)c2ncccc2c1 (stereo not shown)", "tested at": "100 µM", "setting": "gametocyte", "quantity": "inhibition", "result": "100%"}
{"Compound": "COc1cc(/C=C/C(=O)C(=Cc2ccc(O)cc2)C(=O)/C=C/c2ccc(O)c(OC)c2)ccc1O", "strain": "3D7", "setting": "blood stage", "quantity": "EC50", "result": "4350 nM"}
{"Compound": "CO[C@H]1/C=C/O[C@@]2(C)Oc3c(C)c(O)c4c(O)c(c(/C=N/N5CCN(C6CCCC6)CC5)c(O)c4c3C2=O)NC(=O)/C(C)=C\\C=C\\[C@H](C)[C@H](O)[C@@H](C)[C@@H](O)[C@@H](C)[C@H](OC(C)=O)[C@@H]1C", "strain": "NF54", "setting": "blood stage", "quantity": "IC50", "result": "240 nM"}
{"Compound": "Cc1[nH]c(/C=C2\\N=C(c3ccc[nH]3)C=C2OC(C)C)cc1Cc1ccc(Cl)cc1", "technique": "SYBR Green", "strain": "D6", "time": "72 h", "setting": "blood stage", "quantity": "IC50", "result": "3.75 nM"}
{"Compound": "N=C(N)N/N=C/c1c(Cl)cccc1Cl", "technique": "SYBR Green", "strain": "3D7", "setting": "blood stage", "quantity": "IC50", "result": "39.8 nM"}
{"Compound": "CC1=C(C)/C(=C/c2[nH]c(Cc3ccc(Cl)cc3)cc2Cc2ccc(Cl)cc2)N=C1c1ccc[nH]1", "technique": "SYBR Green", "strain": "D6", "time": "72 h", "setting": "blood stage", "quantity": "IC50", "result": "> 2500 nM"}
{"Compound": "Cc1ccc(Oc2ccc(NC(=O)CNc3ccccc3N3CCCCC3=O)cc2)cc1", "strain": "3D7", "time": "72 h", "setting": "blood stage", "quantity": "EC50", "result": "2500 nM"}
{"Compound": "CCOC1=CC(c2ccc[nH]2)=N/C1=C\\c1cc(Cc2ccc(OC(F)(F)F)cc2)c(C)[nH]1", "technique": "SYBR Green", "strain": "D6", "time": "72 h", "setting": "blood stage", "quantity": "IC50", "result": "6.89 nM"}
{"Compound": "CCN(CC)CCCC(C)Nc1ccnc2cc(Cl)ccc12 (stereo not shown)", "strain": "3D7", "setting": "blood stage", "quantity": "EC50", "result": "8 nM"}
{"Compound": "Cc1ccc(N(c2ccc(NC(=O)CN(C)c3ccccc3N3CCCC3=O)cc2)C(C)C)cc1", "strain": "3D7", "time": "72 h", "setting": "blood stage", "quantity": "EC50", "result": "5 nM"}
{"Compound": "Cc1nnc(-c2ccc3ccn(CC(=O)Nc4cccnc4)c3c2)o1", "strain": "3D7", "time": "72 h", "setting": "blood stage", "quantity": "EC50", "result": "4250 to 4780 nM"}
{"Compound": "CCN(c1ccc(C)cc1)c1ccc(NC(=O)CN(C)c2ccccc2N2CCCC2=O)cc1", "strain": "3D7", "time": "72 h", "setting": "blood stage", "quantity": "EC50", "result": "19 nM"}
{"Compound": "Cc1ccc(N(CC2=NCCN2)c2cccc(O)c2)cc1", "technique": "SYBR Green", "strain": "3D7", "setting": "blood stage", "quantity": "IC50", "result": "1790 nM"}
{"Compound": "COC1=C(OC)/C(=C/c2[nH]c(Cc3ccc(OC(F)(F)F)cc3)cc2Cc2ccc(OC(F)(F)F)cc2)N=C1c1ccc[nH]1", "technique": "SYBR Green", "strain": "D6", "time": "72 h", "setting": "blood stage", "quantity": "IC50", "result": "85.9 nM"}
{"Compound": "CCN(CC)CCOc1ccc2c(c1)C(=O)c1cc(OCCN(CC)CC)ccc1-2", "technique": "SYBR Green", "strain": "3D7", "setting": "blood stage", "quantity": "IC50", "result": "1540 nM"}
{"Compound": "CC(C)N(c1ccc(C#N)cc1)c1ccc(NC(=O)CN(C)c2ccccc2N2CCCC2=O)c(F)c1", "strain": "3D7", "time": "72 h", "setting": "blood stage", "quantity": "EC50", "result": "44 nM"}
{"Compound": "C[C@H]1Cc2c([nH]c3cc(Cl)c(F)cc23)[C@@]2(N1)C(=O)Nc1ccc(Cl)cc12", "strain": "DD2", "time": "72 h", "setting": "blood stage", "quantity": "EC50", "result": "0.7 nM"}
{"Compound": "Cc1ccc(Oc2ccc(NC(=O)COc3ccccc3N3CCCC3=O)cc2)cc1", "strain": "3D7", "time": "72 h", "setting": "blood stage", "quantity": "EC50", "result": "1570 nM"}
{"Compound": "COc1cc(/C=C2\\CC/C(=C\\c3ccc(O)c(OC)c3)C2=O)ccc1O", "strain": "3D7", "setting": "blood stage", "quantity": "EC50", "result": "250 nM"}
{"Compound": "CCCN(c1ccc(C)cc1)c1ccc(NC(=O)CN(C)c2ccccc2N2CCCC2=O)cc1", "strain": "3D7", "time": "72 h", "setting": "blood stage", "quantity": "EC50", "result": "10 nM"}
{"Compound": "Cc1[nH]c(/C=C2\\N=C(c3ccc[nH]3)C=C2OCc2ccccc2)cc1Cc1ccc(Cl)cc1", "technique": "SYBR Green", "strain": "D6", "time": "72 h", "setting": "blood stage", "quantity": "IC50", "result": "9.98 nM"}
{"Compound": "Cc1ccc(Oc2ccc(NC(=O)C(C)(C)Nc3ccccc3N3CCCC3=O)cc2)cc1", "strain": "3D7", "time": "72 h", "setting": "blood stage", "quantity": "EC50", "result": "> 10000 nM"}
{"Compound": "COC1=CC(c2ccc[nH]2)=N/C1=C\\c1[nH]c(C)cc1Cc1ccc(OC(F)(F)F)cc1", "technique": "SYBR Green", "strain": "D6", "time": "72 h", "setting": "blood stage", "quantity": "IC50", "result": "2.48 nM"}
{"Compound": "COc1cc(/C=C/C(=O)C(=Cc2ccccc2)C(=O)/C=C/c2ccc(O)c(OC)c2)ccc1O", "strain": "3D7", "setting": "blood stage", "quantity": "EC50", "result": "3790 nM"}
{"Compound": "COC1=CC(c2ccc[nH]2)=N/C1=C\\c1cc(Cc2ccc(OC(F)(F)F)cc2)c(C)[nH]1", "technique": "SYBR Green", "strain": "D6", "time": "72 h", "setting": "blood stage", "quantity": "IC50", "result": "3.17 nM"}
{"Compound": "COc1cc(/C=C2\\CCC/C(=C\\c3ccc(O)c(OC)c3)C2=O)ccc1O", "strain": "3D7", "setting": "blood stage", "quantity": "EC50", "result": "200 nM"}
